According to ChEMBL document CHEMBL1926675, “Thio- and aminocaffeine analogues as inhibitors of human monoamine oxidase” (Bioorg Med Chem, 2011):

Key:
[1] = target: T1, Amine oxidase [flavin-containing] A (Homo sapiens, UniProt P21397); test: Inhibition of human recombinant MAOA using kynuramine as substrate by fluorescence assay
T1 sequence (P21397 whole entry): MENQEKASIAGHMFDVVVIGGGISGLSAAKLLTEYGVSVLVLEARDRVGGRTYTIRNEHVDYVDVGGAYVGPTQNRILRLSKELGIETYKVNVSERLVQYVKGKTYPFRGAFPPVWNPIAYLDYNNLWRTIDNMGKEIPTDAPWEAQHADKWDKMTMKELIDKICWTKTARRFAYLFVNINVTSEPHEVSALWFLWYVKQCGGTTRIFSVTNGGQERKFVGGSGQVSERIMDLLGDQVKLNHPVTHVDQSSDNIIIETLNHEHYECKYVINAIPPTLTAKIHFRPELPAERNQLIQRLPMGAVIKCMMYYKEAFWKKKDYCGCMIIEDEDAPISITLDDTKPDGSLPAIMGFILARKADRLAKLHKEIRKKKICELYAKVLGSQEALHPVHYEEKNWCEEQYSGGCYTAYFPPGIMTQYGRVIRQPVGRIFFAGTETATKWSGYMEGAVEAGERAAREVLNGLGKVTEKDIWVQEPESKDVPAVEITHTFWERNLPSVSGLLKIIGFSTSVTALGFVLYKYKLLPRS
In short: (§1)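 Enzyme: insect-cell microsomal recombinant human MAO-A or -B (0.0075 mg/mL) in 100 mM potassium phosphate, pH 7.4, isotonic with KCl. Kynuramine 45 µM (MAO-A) or 30 µM (MAO-B), inhibitor 0–100 µM, 37 °C, 20 min. Reaction stopped with 2 N NaOH. 4-Hydroxyquinoline fluorescence read at ex 310/em 400 nm against a calibration curve. IC50 taken from one-site fits of six concentrations, in triplicate. Selectivity = IC50(MAO-A)/IC50(MAO-B).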

[2] = target: T2, Amine oxidase [flavin-containing] B (Homo sapiens, UniProt P27338); test: Inhibition of human recombinant MAOB using kynuramine as substrate by fluorescence assay; in short: as §1
T2 sequence (P27338 whole entry): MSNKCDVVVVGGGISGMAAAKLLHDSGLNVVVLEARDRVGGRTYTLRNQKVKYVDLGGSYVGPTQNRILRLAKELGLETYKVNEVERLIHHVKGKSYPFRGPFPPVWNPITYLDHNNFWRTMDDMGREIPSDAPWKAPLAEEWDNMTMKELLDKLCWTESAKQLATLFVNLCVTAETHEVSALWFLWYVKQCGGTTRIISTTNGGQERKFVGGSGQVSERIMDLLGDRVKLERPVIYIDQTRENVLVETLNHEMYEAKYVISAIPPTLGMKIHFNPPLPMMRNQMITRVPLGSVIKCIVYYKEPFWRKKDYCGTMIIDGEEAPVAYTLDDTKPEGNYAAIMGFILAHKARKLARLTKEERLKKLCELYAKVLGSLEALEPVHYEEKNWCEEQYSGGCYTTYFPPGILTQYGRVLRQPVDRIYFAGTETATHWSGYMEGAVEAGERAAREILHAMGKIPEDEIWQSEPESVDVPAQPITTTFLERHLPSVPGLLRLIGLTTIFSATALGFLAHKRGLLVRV

Homo sapiens = organism: Homo sapiens; test: Selectivity ratio, ratio of IC50 for human recombinant MAOA to IC50 for human recombinant MAOB; in short: as §1
[3] = target: T1, Amine oxidase [flavin-containing] A; test: Inhibition of human recombinant MAOA at 100 uM using kynuramine as substrate by fluorescence assay; in short: as §1
[4] = target: T2, Amine oxidase [flavin-containing] B; test: Inhibition of human recombinant MAOB at 100 uM using kynuramine as substrate by fluorescence assay; in short: as §1
[5] = target: T1, Amine oxidase [flavin-containing] A; test: Inhibition of human recombinant MAOA using kynuramine as substrate at 11.56 uM after 60 mins by fluorescence assay; conditions: 1 h
In short: (§2)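 Recombinant human MAO-A or -B (0.015–0.03 mg/mL) was preheated at 37 °C for 60 min in total and preincubated with inhibitor at about 2× its IC50 for 0, 15, 30 or 60 min in pH 7.4 potassium phosphate. Mixtures were diluted 2-fold with kynuramine (45 µM MAO-A, 30 µM MAO-B) and incubated 15 min at 37 °C. Residual 4-hydroxyquinoline formation was read by fluorescence.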

[6] = target: T1, Amine oxidase [flavin-containing] A; test: Reversible Inhibition of human recombinant MAOA using kynuramine as substrate at 2 times IC50 up to 60 mins; conditions: 1 h; in short: as §2
[7] = target: T1, Amine oxidase [flavin-containing] A; test: Time dependent inhibition of human recombinant MAOA using kynuramine as substrate at 11.56 uM by fluorescence assay; in short: as §2
[8] = target: T2, Amine oxidase [flavin-containing] B; test: Reversible Inhibition of human recombinant MAOB using kynuramine as substrate at 2 times IC50 up to 60 mins; conditions: 1 h; in short: as §2
[9] = target: T2, Amine oxidase [flavin-containing] B; test: Time dependent inhibition of human recombinant MAOB using kynuramine as substrate at 5.94 uM by fluorescence assay; in short: as §2
[10] = target: T2, Amine oxidase [flavin-containing] B; test: Inhibition of human recombinant MAOB using kynuramine as substrate at 5.94 uM after 60 mins by fluorescence assay; conditions: 1 h; in short: as §2
[11] = target: T2, Amine oxidase [flavin-containing] B; test: Competitive inhibition of human recombinant MAOB using kynuramine as substrate at 0.04 to 0.16 uM by Lineweaver burk plot analysis
In short: (§3)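 Insect-cell microsomal recombinant human MAO-A or -B, 0.015 mg/mL, in potassium phosphate buffer (100 mM, pH 7.4, isotonic with KCl). Initial rates were measured with four kynuramine concentrations (15–90 µM), without inhibitor and with three inhibitor levels (MAO-A 1.31–5.22 µM; MAO-B 0.04–0.16 µM). Lineweaver–Burk plots were fitted by linear regression.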

[12] = target: T2, Amine oxidase [flavin-containing] B; test: Inhibition of human recombinant MAOB using kynuramine as substrate at 0.32 uM after 60 mins by fluorescence assay; conditions: 1 h; in short: as §2
[13] = target: T1, Amine oxidase [flavin-containing] A; test: Competitive inhibition of human recombinant MAOA using kynuramine as substrate at 1.31 to 5.22 uM by Lineweaver burk plot analysis; in short: as §3
[14] = target: T1, Amine oxidase [flavin-containing] A; test: Inhibition of human recombinant MAOA using kynuramine as substrate at 5.22 uM after 60 mins by fluorescence assay; conditions: 1 h; in short: as §2
[15] = target: T1, Amine oxidase [flavin-containing] A; test: Time dependent inhibition of human recombinant MAOA using kynuramine as substrate at 5.22 uM by fluorescence assay; in short: as §2
[16] = target: T2, Amine oxidase [flavin-containing] B; test: Time dependent inhibition of human recombinant MAOB using kynuramine as substrate at 0.32 uM by fluorescence assay; in short: as §2

Compound | IC50 [1] [µM] | IC50 [2] [µM] | Ratio IC50 (Homo sapiens) | other results
Cn1c(=O)c2c(nc(Sc3ccccc3)n2C)n(C)c1=O | 56.4 | 33.2 | 1.7 | –
Cn1c(=O)c2c(nc(SCCc3ccccc3)n2C)n(C)c1=O | 20.5 | 0.223 | 91.9 | –
Cn1c(=O)c2c(nc(NCCCc3ccccc3)n2C)n(C)c1=O | – | – | – | IC50 [3]: Not Active; IC50 [4]: Not Active
Cn1c(=O)c2c(nc(SC3CCCC3)n2C)n(C)c1=O | 9.4 | 20.9 | 0.4 | –
COc1ccc(CSc2nc3c(c(=O)n(C)c(=O)n3C)n2C)cc1 | – | – | – | IC50 [3]: Not Active; IC50 [4]: Not Active
Cn1c(=O)c2c(nc(NCCCCc3ccccc3)n2C)n(C)c1=O | 30.9 | 9.6 | 3.2 | –
Cn1c(=O)c2c(nc(SCc3ccc(F)cc3)n2C)n(C)c1=O | 4.8 | 0.348 | 13.8 | –
Cn1c(=O)c2c(nc(NCCc3cccc(Cl)c3)n2C)n(C)c1=O | 5.78 | 24.4 | 0.2 | inhibition (INH) [5]: Not Active; inhibition (INH) [6]: Active; TDI [7]: Not Active
Cn1c(=O)c2c(nc(SCCOc3ccccc3)n2C)n(C)c1=O | 15.5 | 0.332 | 46.7 | –
CN(CCCCc1ccccc1)c1nc2c(c(=O)n(C)c(=O)n2C)n1C | 37.7 | 2.97 | 12.7 | inhibition (INH) [8]: Active; TDI [9]: Not Active; inhibition (INH) [10]: Not Active
Cn1c(=O)c2c(nc(NC3CCCC3)n2C)n(C)c1=O | – | – | – | IC50 [3]: Not Active; IC50 [4]: Not Active
Cn1c(=O)c2c(nc(SCc3ccc(Br)cc3)n2C)n(C)c1=O | 2.62 | 0.167 | 15.7 | inhibition (INH) [11]: Active; inhibition (INH) [12]: Not Active; inhibition (INH) [13]: Active; inhibition (INH) [14]: Not Active; inhibition (INH) [6]: Active; TDI [15]: Not Active; inhibition (INH) [8]: Active; TDI [16]: Not Active
Cn1c(=O)c2c(nc(SC3CCCCC3)n2C)n(C)c1=O | 24.4 | 13.1 | 1.9 | –
Cn1c(=O)c2c(nc(Nc3ccccc3)n2C)n(C)c1=O | – | – | – | IC50 [3]: Not Active; IC50 [4]: Not Active
CC(C)CCSc1nc2c(c(=O)n(C)c(=O)n2C)n1C | 15.2 | 2.62 | 5.8 | –
Cn1c(=O)c2c(nc(SCc3ccccc3)n2C)n(C)c1=O | 8.22 | 1.86 | 4.4 | –
CN(CCc1ccccc1)c1nc2c(c(=O)n(C)c(=O)n2C)n1C | 107 | 16.8 | 6.4 | –
Cn1c(=O)c2c(nc(NCCc3ccccc3)n2C)n(C)c1=O | 45.2 | 17.6 | 2.6 | –
Cn1c(=O)c2c(nc(NCc3ccccc3)n2C)n(C)c1=O | – | – | – | IC50 [3]: Not Active; IC50 [4]: Not Active
Cn1c(=O)c2c(nc(Sc3ccc4ccccc4c3)n2C)n(C)c1=O | 3.6 | 3.6 | 1 | –
Cn1c(=O)c2c(nc(SCc3ccc(Cl)cc3)n2C)n(C)c1=O | 2.77 | 0.192 | 14.4 | –
Cn1c(=O)c2c(nc(NCCc3ccccn3)n2C)n(C)c1=O | – | 19.4 | – | IC50 [3]: Not Active
